Measured values as given in ChEMBL document CHEMBL1144747, “(Phenylpiperazinyl-butyl)oxindoles as selective 5-HT7 receptor antagonists” (J Med Chem, 2008).
Activity calls are given as the source filed them. The rule behind the calls is not given here.

What was measured:
[1] = biological target: T1, 5-hydroxytryptamine receptor 7 (Homo sapiens, UniProt P34969); assay: Displacement of [3H]LSD from human recombinant 5HT7 receptor expressed in CHO cells; format: cell-based
In short: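 Cloned human 5-HT7 receptor from CHO cells, labelled with [3H]LSD; nonspecific binding with 25 µM clozapine. Stopped by filtration on PEI-soaked GF/C filters, then scintillation counting. Ki from two displacement curves of nine concentrations each, run in triplicate.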

[2] = biological target: T2, 5-hydroxytryptamine receptor 1A (Rattus norvegicus) (UniProt P19327); assay: Displacement of [3H]8-OH-DPAT from 5HT1A receptor in rat frontal cortex membrane at 0.1 uM; format: cell membranes
T2 sequence (whole entry): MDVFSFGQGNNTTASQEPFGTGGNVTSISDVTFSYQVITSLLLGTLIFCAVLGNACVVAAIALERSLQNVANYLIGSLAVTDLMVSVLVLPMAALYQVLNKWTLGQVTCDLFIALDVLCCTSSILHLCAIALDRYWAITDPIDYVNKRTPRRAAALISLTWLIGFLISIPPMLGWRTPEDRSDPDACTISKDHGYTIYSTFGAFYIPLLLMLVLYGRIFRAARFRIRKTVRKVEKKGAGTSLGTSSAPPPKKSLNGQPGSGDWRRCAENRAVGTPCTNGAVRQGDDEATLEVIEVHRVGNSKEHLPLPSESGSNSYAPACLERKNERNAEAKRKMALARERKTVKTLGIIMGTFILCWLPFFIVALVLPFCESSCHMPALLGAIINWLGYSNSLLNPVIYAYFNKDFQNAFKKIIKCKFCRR
In short: (§1)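 Rat tissue homogenized in 50 mM Tris-HCl pH 7.7, washed by repeated 40000g spins with a 10 min 37 °C incubation. Buffer: Tris-HCl, 6.66 mM CaCl2, 16.66 µM pargyline, 0.166% ascorbate. Labelled with 1.5 nM [3H]8-OH-DPAT, 45 min at 25 °C; nonspecific with 10 µM 5-HT. GF/B filtration, then scintillation counting; percent inhibition.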

[3] = biological target: T2, 5-hydroxytryptamine receptor 1A (Rattus norvegicus); assay: Displacement of [3H]8-OH-DPAT from 5HT1A receptor in rat frontal cortex membrane at 10 nM; format: cell membranes; in short: as §1
Rattus norvegicus = assay: Anxiolytic activity in ip dosed Wistar rat assessed as number of punished licks for 5 mins by conflict drinking test; format: functional; conditions: read-out: MED
In short: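 Modified Vogel test in male Wistar rats, 160–180 g, water-deprived 48 h and fasted 24 h. Dosed ip 30 min before test. After a 30 s free-drinking period, 600 µA, 0.6 s shocks came through the spout every 20 licks over 5 min. Punished licks counted; minimal effective dose reported.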

Mus musculus = assay: Anxiolytic activity in ip dosed NMRI mouse assessed as behavioral activity for 5 mins by light dark assay; format: functional; conditions: read-out: MED
In short: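 Male NMRI mice, 25–33 g, kept in a dark room and dosed ip 30 min before test, then placed in the centre of the lit area. Over 5 min, time in each area, transitions, and horizontal and vertical activity were recorded. Minimal effective dose by one-way ANOVA with Duncan's test.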

[4] = biological target: T1, 5-hydroxytryptamine receptor 7; assay: Antagonist activity at human 5HT7A receptor expressed in CHO cells assessed as inhibition of […]-induced cAMP elevation at 1 uM; format: functional, cell-based; parameters: scale not given: the % may be the effect or the level left
In short: (§2)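 CHO cells stably expressing human 5-HT7A, cultured in F12:DMEM with 5% FCS, seeded 24 h ahead. Compounds from 1 mM DMSO stock (final DMSO 0.1%) preincubated 10 min, then 20 min with 10 nM 5-CT at 37 °C. Cells lysed, cAMP by EIA, normalized to BCA protein. The 5-CT-induced level is taken as 100%; six independent experiments.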

[5] = biological target: T1, 5-hydroxytryptamine receptor 7; assay: Antagonist activity at human 5HT7A receptor expressed in CHO cells assessed as inhibition of […]-induced cAMP elevation at 10 nM administered before […] challenge; format: functional, cell-based; parameters: scale not given: the % may be the effect or the level left; in short: as §2

T1 sequence (P34969 whole entry): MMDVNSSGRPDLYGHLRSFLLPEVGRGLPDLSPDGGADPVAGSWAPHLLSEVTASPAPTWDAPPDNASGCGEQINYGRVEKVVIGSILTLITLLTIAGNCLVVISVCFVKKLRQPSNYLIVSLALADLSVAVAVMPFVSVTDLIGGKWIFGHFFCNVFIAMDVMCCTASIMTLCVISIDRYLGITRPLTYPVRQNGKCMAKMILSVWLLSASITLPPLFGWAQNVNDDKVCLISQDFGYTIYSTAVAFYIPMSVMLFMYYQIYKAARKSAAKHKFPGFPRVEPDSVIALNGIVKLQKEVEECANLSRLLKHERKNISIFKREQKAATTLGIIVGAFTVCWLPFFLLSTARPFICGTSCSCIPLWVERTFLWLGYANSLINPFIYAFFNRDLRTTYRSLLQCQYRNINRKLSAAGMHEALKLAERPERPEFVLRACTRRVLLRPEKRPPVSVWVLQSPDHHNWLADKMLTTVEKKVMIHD

| SMILES | Ki ([1]; read-out: Ki) | Activity [2] | Activity [3] | minimal effective dose (Rattus norvegicus) | minimal effective dose (Mus musculus) | Activity [4] | Activity [5] | Ki ([1]; read-out: Log Ki (converted)) |
| --- | --- | --- | --- | --- | --- | --- | --- | --- |
| CCC1(CCCCN2CCN(c3cccc(Cl)c3)CC2)C(=O)Nc2cc(F)ccc21 (configuration not stated) | 0.67 nM | 37% | 11% | > 20 mg/kg |  |  |  |  |
| CCC1(CCCCN2CCN(c3ccc(Cl)cc3)CC2)C(=O)Nc2ccc(Cl)cc21 (configuration not stated) | 3.72 nM | 0% |  | > 20 mg/kg |  |  |  |  |
| CCC1(CCCCN2CCN(c3ccccc3OC)CC2)C(=O)N(Cc2ccccc2)c2ccccc21 (configuration not stated) | 6.57 nM | 86% | 32% | > 20 mg/kg |  |  |  |  |
| CCC1(CCCCN2CCN(c3ccc(F)cc3)CC2)C(=O)Nc2ccccc21 (configuration not stated) | 0.43 nM | 10% | 12% | 10 mg/kg | < 1 mg/kg |  |  |  |
| CCC1(CCCCN2CCN(c3ccc(Cl)c(Cl)c3)CC2)C(=O)Nc2ccccc21 (configuration not stated) | 0.63 nM | 11% | 0% | > 20 mg/kg |  |  |  |  |
| CCC1(CCCCN2CCN(c3cccc(Cl)c3)CC2)C(=O)Nc2ccc(F)cc21 (configuration not stated) | 2.11 nM | 24% |  | < 5 mg/kg | > 10 mg/kg |  |  |  |
| CCC1(CCCCN2CCN(c3cccc(OC)c3)CC2)C(=O)Nc2ccccc21 (configuration not stated) | 2.55 nM | 33% | 6% | > 20 mg/kg |  |  |  |  |
| CCC1(CCCCN2CCN(c3ccccc3)CC2)C(=O)Nc2ccccc21 (configuration not stated) | 2.07 nM | 26% | 6% | 10 mg/kg |  |  |  |  |
| CCC1(CCCCN2CCN(c3cccc(Cl)c3)CC2)C(=O)Nc2c(Cl)cc(F)cc21 (configuration not stated) | 4.75 nM | 31% |  | > 20 mg/kg | > 10 mg/kg |  |  |  |
| CCC1(CCCCN2CCN(c3ccc(Cl)cc3)CC2)C(=O)Nc2ccc(F)cc21 (configuration not stated) | 2.81 nM | 9% |  | > 20 mg/kg | > 10 mg/kg |  |  |  |
| O=C1Nc2ccc(F)cc2C1CCCCN1CCN(c2cccc(Cl)c2)CC1 (configuration not stated) | 1.96 nM | 43% |  | > 20 mg/kg |  |  |  |  |
| CCC1(CCCCN2CCN(c3ccc(F)cc3)CC2)C(=O)Nc2ccc(F)cc21 (configuration not stated) | 1.5 nM | 7% |  | > 20 mg/kg |  |  |  |  |
| CCC1(CCCCN2CCc3sccc3C2)C(=O)Nc2ccccc21 (configuration not stated) | 4.31 nM | 29% |  | > 20 mg/kg | > 10 mg/kg |  |  |  |
| CCC1(CCCCN2CCC(C)CC2)C(=O)Nc2ccccc21 (configuration not stated) |  | 0% |  |  |  | > 95% |  |  |
| CCC1(CCCCN2CC=C(c3ccc(F)cc3)CC2)C(=O)Nc2ccccc21 (configuration not stated) | 1.19 nM | 19% |  | 20 mg/kg |  | > 95% |  |  |
| CCC1(CCCCN2CCN(c3ccc(OC)cc3)CC2)C(=O)Nc2ccccc21 (configuration not stated) | 25.4 nM | 24% | 3% | > 20 mg/kg |  |  |  |  |
| CCC1(CCCCN2CCN(c3cccc(Cl)c3)CC2)C(=O)Nc2ccc(Cl)cc21 (configuration not stated) | 8.27 nM | 18% |  | > 20 mg/kg |  |  |  |  |

| SMILES | Ki ([1]; read-out: Ki) | Activity [2] | Activity [3] | minimal effective dose (Rattus norvegicus) | minimal effective dose (Mus musculus) | Activity [4] | Activity [5] | Ki ([1]; read-out: Log Ki (converted)) |
| --- | --- | --- | --- | --- | --- | --- | --- | --- |
| CCC1(CCCCN2CCN(c3ccccc3OC)CC2)C(=O)Nc2ccccc21 (configuration not stated) | 5.38 nM | 79% | 28% | 10 mg/kg |  |  |  |  |
| CCC1(CCCCN2CCc3ccccc3C2)C(=O)Nc2ccccc21 (configuration not stated) | 7.65 nM | 52% |  | > 20 mg/kg |  | > 95% |  |  |
| CCC1(CCCCN2CCN(c3ccc(C)c(Cl)c3)CC2)C(=O)Nc2ccccc21 (configuration not stated) | 0.66 nM | 11% | 0% | > 20 mg/kg |  | > 95% | 40% |  |
| CCC1(CCCCN2CCN(c3ccc(Cl)cc3)CC2)C(=O)Nc2cc(F)c(Cl)cc21 (configuration not stated) | 6.99 nM | 0% |  |  |  |  |  |  |
| CCC1(CCCCN2CCN(c3ccc(Cl)cc3)CC2)C(=O)Nc2c(Cl)cc(F)cc21 (configuration not stated) | 5.97 nM | 0% |  | > 20 mg/kg |  |  |  |  |
| CC(C)CC1(CCCCN2CCN(c3cccc(Cl)c3)CC2)C(=O)Nc2ccccc21 (configuration not stated) | 1.8 nM | 12% |  | 10 mg/kg | > 10 mg/kg | > 95% | inactive |  |
| CCC1(CCCCN2CCN(c3ccccc3)CC2)C(=O)N(C)c2ccccc21 (configuration not stated) | 33.4 nM | 42% | 12% | 20 mg/kg |  |  |  |  |
| CCC1(CCCCCN2CCN(c3ccc(Cl)cc3)CC2)C(=O)Nc2ccccc21 (configuration not stated) | 1.24 nM | 11% | 0% | > 20 mg/kg |  |  |  |  |
| CC1CCN(CC[C@H]2CCCN2S(=O)(=O)c2cccc(O)c2)CC1 |  |  |  |  |  | > 95% | 80% |  |
| CCC1(CCCCN2CCN(c3cccc(Cl)c3)CC2)C(=O)Nc2cc(F)c(Cl)cc21 (configuration not stated) | 9.07 nM | 16% |  | 20 mg/kg |  |  |  |  |
| CCC1(CCCN2CCN(c3cccc(Cl)c3)CC2)C(=O)Nc2ccccc21 (configuration not stated) | 21 nM | 91% | 57% | > 20 mg/kg | 3 mg/kg |  |  |  |
| CCC1(CCCCN2CC=C(c3ccc(Cl)cc3)CC2)C(=O)Nc2ccccc21 (configuration not stated) | 1.02 nM | 10% |  | > 20 mg/kg |  | > 95% | inactive |  |
| CCC1(CCCCN2CCN(c3ccccc3Cl)CC2)C(=O)Nc2ccccc21 (configuration not stated) | 5.11 nM | 51% | 9% | > 20 mg/kg |  |  |  |  |
| CCC1(CCCCN2CCN(c3ccc(F)c(Cl)c3)CC2)C(=O)Nc2ccccc21 (configuration not stated) | 0.6 nM | 14% | 0% | > 20 mg/kg |  |  |  |  |
| COc1ccccc1N1CCN(CCCCC23CCCc4cccc(c42)NC3=O)CC1 (configuration not stated) |  |  |  |  |  |  |  | 2.14 nM |
| CCC1(CCCCN2CCC(c3ccc(F)cc3)CC2)C(=O)Nc2ccccc21 (configuration not stated) | 5.3 nM | 11% |  | 20 mg/kg | > 10 mg/kg |  |  |  |
| CCC1(CCCCN2CCN(c3cccc(Cl)c3)CC2)C(=O)Nc2c(Cl)cc(Cl)cc21 (configuration not stated) | 9.46 nM | 7% |  | > 20 mg/kg |  |  |  |  |
